Source: ChEMBL document CHEMBL4011639, “Discovery of Novel Nucleotide Prodrugs with Improved Potency Against HCV Variants Carrying NS5B S282T Mutation” (J Med Chem, 2017)

Columns and labels:
Mus musculus [1] = assay: Subacute toxicity in ICR mouse assessed as effect on appearance of hepatocytes at 100 to 1000 mg/kg, administered once a day via oral gavage for 14 days by hematoxylin/eosin-staining based microscopic analysis; type: organism-based; conditions: in vivo, 336 h
In short: (§1)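 Same 14-day daily oral gavage design as the subacute study (ICR mice, 5 per sex per group, 100/500/1000 mg/kg or vehicle). Liver and kidney taken after anesthesia on day 15, processed routinely, cut as 5 μm paraffin sections, stained with hematoxylin and eosin and examined microscopically.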

[2] = Cmax in Beagle dog at 150 mg/kg, administered via oral gavage measured up to 24 hrs post dose by LC/MS/MS analysis; type: ADME, organism-based, Canis lupus familiaris; design: dose 150 mg/kg, route oral; conditions: in vivo
In short: (§2)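 Beagle dogs, 3 per sex, given a single oral gavage dose of 150 mg/kg in 20% w/v hydroxypropyl-β-cyclodextrin in water, 2.5 mL/kg. K2EDTA blood taken by venipuncture at 0.5, 0.75, 1, 2, 4, 6, 8, 12 and 24 h. Plasma extracted with ice-cold acetonitrile, then LC/MS/MS in positive MRM mode with zolpidem as internal standard. Noncompartmental analysis; mean ± SD.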

Mus musculus [3] = assay: Acute toxicity in ICR mouse assessed as body weight loss at 150 to 1800 mg/kg, administered via oral gavage measured once a day over 14 days; type: organism-based; conditions: in vivo, 336 h
In short: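 ICR mice, 22−25 g, 5 per sex per group. Single oral gavage at 150, 500, 1200 or 1800 mg/kg in vehicle of 30% PEG400/30% Tween 20/20% corn oil/20% water, with a vehicle control. Mortality, morbidity, clinical signs and body weight change recorded once daily for 14 days.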

Mus musculus [4] = assay: Subacute toxicity in ICR mouse assessed as body weight loss at 100 to 1000 mg/kg, administered once a day via oral gavage for 14 days; type: organism-based; conditions: in vivo, 336 h
In short: (§3)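 ICR mice, 22−25 g, 5 per sex per group, gavaged daily for 14 days at 100, 500 or 1000 mg/kg in 30% PEG400/30% Tween 20/20% corn oil/20% water, with a vehicle control group. Observed daily for body weight change, skin and fur, inflammation and necrosis. Animals anesthetized on day 15; organ weights (liver, kidney) taken. Serum SGOT/SGPT compared with controls.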

[5] = Drug metabolism in human HuH7 cells assessed as nucleoside diphosphate kinase-mediated ((2R,3R,4R,5R)-5-(4-amino-2-oxopyrimidin-1(2H)-yl)-4-fluoro-3-hydroxy-4-methyltetrahydrofuran-2-yl)methyl tetrahydrogen triphosphate metabolite formation at 50 uM after 48 hrs by LC/MS/MS analysis; type: ADME, cell-based
In short: (§4)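 Huh-7 cells plated at 0.35 million/mL in DMEM with 10% FBS (about 1 million per well at dosing) and grown 18 h. At each time point cells were washed with cold saline and lysed in methanol with internal standard. Semiquantified by LC/MS/MS MRM as Δ mean peak-area ratio relative to t0.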

UMP-CMP kinase = target: T1, UMP-CMP kinase (Homo sapiens, UniProt P30085); assay: Drug metabolism in human HuH7 cells assessed as UMP-CMP kinase-mediated ((2R,3R,4R,5R)-5-(4-amino-2-oxopyrimidin-1(2H)-yl)-4-fluoro-3-hydroxy-4-methyltetrahydrofuran-2-yl)methyl dihydrogen phosphate metabolite formation at 50 uM after 48 hrs by LC/MS/MS analysis; type: ADME, cell-based; in short: as §4
T1 sequence (P30085 whole entry): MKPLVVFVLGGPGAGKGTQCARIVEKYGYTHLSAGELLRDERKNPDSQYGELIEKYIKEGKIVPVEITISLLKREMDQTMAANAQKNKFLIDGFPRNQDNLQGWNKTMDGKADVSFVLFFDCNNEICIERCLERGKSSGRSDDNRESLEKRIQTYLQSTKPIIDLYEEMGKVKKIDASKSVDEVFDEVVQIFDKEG

Mus musculus [6] = assay: Subacute toxicity in ICR mouse assessed as effect on renal architecture at 100 to 1000 mg/kg, administered once a day via oral gavage for 14 days by hematoxylin/eosin-staining based microscopic analysis; type: organism-based; conditions: in vivo, 336 h; in short: as §1
[7] = Drug metabolism in human HuH7 cells assessed as carboxylesterase-mediated (S)-2-((S)-(((2R,3R,4R,5R)-5-(4-amino-2-oxopyrimidin-1(2H)-yl)-4-fluoro-3-hydroxy-4-methyltetrahydrofuran-2-yl)methoxy)(hydroxy)phosphoryloxy)propanoic acid metabolite formation at 50 uM after 24 hrs by LC/MS/MS analysis; type: ADME, cell-based; in short: as §4
[8] = Inhibition of wild type NS5B in HCV genotype 1b replicon expressed in human HuH7 cells after 72 hrs by bright Glo-luciferase reporter gene assay; type: cell-based, Hepatitis C virus subtype 1b; conditions: Hepatitis C virus, Huh-7, 72 h
In short: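 Huh7 cells carrying HCV genotype 1b replicon, 8000 per well, in duplicate 3-fold dilution series with 0.5% DMSO final; 72 h at 37 °C, 5% CO2. Viability read by Cell Titer-Fluor fluorescence after 5 min; replicon inhibition read by Bright-Glo luciferase luminescence in the same wells. EC50 and CC50 come from curve fitting.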

[9] = AUClast in Beagle dog at 150 mg/kg, administered via oral gavage measured up to 24 hrs post dose by LC/MS/MS analysis; type: ADME, organism-based, Canis lupus familiaris; design: dose 150 mg/kg, time < 24 hr, route oral; conditions: in vivo; in short: as §2
[10] = Half life in human liver S9 fraction at 10 uM by LC/MS/MS analysis; type: ADME
In short: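 Compound at 10 μM working solution (1% DMSO, 5% MeOH in 100 mM Tris) incubated at 37 °C with human liver S9 at 1 mg protein/mL final. Reactions stopped with cold acetonitrile containing tolbutamide internal standard at 0, 5, 10, 20, 30 and 60 min. Parent measured by LC/MS/MS (MRM) as analyte/IS peak area ratio, given as percent remaining versus 0 min; half-life fitted.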

[11] = Drug metabolism in human HuH7 cells assessed as carboxylesterase-mediated (S)-2-((S)-(((2R,3R,4R,5R)-5-(4-amino-2-oxopyrimidin-1(2H)-yl)-4-fluoro-3-hydroxy-4-methyltetrahydrofuran-2-yl)methoxy)(hydroxy)phosphoryloxy)propanoic acid metabolite formation at 50 uM after 48 hrs by LC/MS/MS analysis; type: ADME, cell-based; in short: as §4
[12] = Half life in human plasma […] by LC/MS/MS analysis; type: ADME, cell-free
In short: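 Pooled human plasma adjusted to pH 7.4 and prewarmed, then spiked to 2 μM final from a 200 μM DMSO working solution, in duplicate. Sampled at 0, 10, 30, 60 and 120 min and quenched with acetonitrile containing tolbutamide and buspirone. LC/MS/MS (MRM) peak area ratios; ke from linear regression of the initial linear phase, t1/2 = ln2/ke.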

Mus musculus [13] = assay: Subacute toxicity in ICR mouse assessed as mortality at 100 to 1000 mg/kg, administered once a day via oral gavage for 14 days; type: organism-based; conditions: in vivo, 336 h; in short: as §3
[14] = Drug metabolism in human HuH7 cells assessed as carboxylesterase-mediated (S)-isopropyl 2-((S)-(((2R,3R,4R,5R)-5-(4-amino-2-oxopyrimidin-1(2H)-yl)-4-fluoro-3-hydroxy-4-methyltetrahydrofuran-2-yl)methoxy)(phenoxy)phosphoryloxy)propanoate metabolite formation at 50 uM after 48 hrs by LC/MS/MS analysis; type: ADME; conditions: cell-based; in short: as §4
Mus musculus [15] = assay: Subacute toxicity in ICR mouse assessed as effect on glomerulus at 100 to 1000 mg/kg, administered once a day via oral gavage for 14 days by hematoxylin/eosin-staining based microscopic analysis; type: organism-based; conditions: in vivo, 336 h; in short: as §1
[16] = Tmax in Beagle dog at 150 mg/kg, administered via oral gavage measured up to 24 hrs post dose by LC/MS/MS analysis; type: ADME, organism-based, Canis lupus familiaris; conditions: in vivo; in short: as §2
Mus musculus [17] = assay: Subacute toxicity in ICR mouse assessed as effect on hepatic perilobular vein at 100 to 1000 mg/kg, administered once a day via oral gavage for 14 days by hematoxylin/eosin-staining based microscopic analysis; type: organism-based; conditions: in vivo, 336 h; in short: as §1

## CCCC(=O)Nc1ccn([C@@H]2O[C@H](CO[P@@](=O)(N[C@@H](C)C(=O)OC(C)C)Oc3ccccc3)[C@@H](O)[C@@]2(C)F)c(=O)n1
Mus musculus [1]
  Activity: Non-Toxic
[2]
  Cmax: 51.3 ng/mL
Mus musculus [3]
  Activity: Non-Toxic
Mus musculus [4]
  Activity: Non-Toxic
[5]
  Drug metabolism: Metabolite_Detected
UMP-CMP kinase
  Drug metabolism: Metabolite_Detected
Mus musculus [6]
  Activity: Non-Toxic
[7]
  Drug metabolism: Metabolite_Detected
[8]
  EC50: 240 nM
[9]
  AUC(0-t) at 24 h: 248 ng·h/mL
[10]
  half-life at 10 µM: 9.6 min
[11]
  Drug metabolism: Metabolite_Detected
[12]
  half-life: > 231 min
Mus musculus [13]
  Activity: Non-Toxic
[14]
  Drug metabolism: Metabolite_Detected
Mus musculus [15]
  Activity: Non-Toxic
[16]
  Tmax: 54 min
Mus musculus [17]
  Activity: Non-Toxic
